From ChEMBL document CHEMBL4145674, “Discovery of 3-Benzyl-1-( trans-4-((5-cyanopyridin-2-yl)amino)cyclohexyl)-1-arylurea Derivatives as Novel and Selective Cyclin-Dependent Kinase 12 (CDK12) Inhibitors” (J Med Chem, 2018) come the findings set out here.

The IC50 is the midpoint of a concentration-inhibition curve. The inhibition is the percentage by which the read-out fell short of the control. The GI50 is the concentration that inhibits growth by half. A lower GI50 goes with greater sensitivity of the cells. The solubility is the dissolved amount per volume that the medium holds. Lower therefore signals little dissolved substance. For orientation: chromatographic logD means a lipophilicity value derived from retention on a column.

Converted amounts (≈) assume the structure as drawn. The source made the active and inactive calls. No cut-off for these calls is given here.

In one data set the target is CDK9/cyclin T1 (Homo sapiens, UniProt P50750). In kind it is protein-complex assay.
Data set [1] deals with T1, Cyclin-dependent kinase 12 (Homo sapiens, UniProt Q9NYV4). The data set is described as follows: Inhibition of CDK12 in human SK-BR-3 cells assessed as reduction in RNA polymerase 2 Ser2 phosphorylation incubated for 4 hrs by. In kind it is cell-based.
Target sequence in this assay (Q9NYV4 whole entry, the tested form may be a part): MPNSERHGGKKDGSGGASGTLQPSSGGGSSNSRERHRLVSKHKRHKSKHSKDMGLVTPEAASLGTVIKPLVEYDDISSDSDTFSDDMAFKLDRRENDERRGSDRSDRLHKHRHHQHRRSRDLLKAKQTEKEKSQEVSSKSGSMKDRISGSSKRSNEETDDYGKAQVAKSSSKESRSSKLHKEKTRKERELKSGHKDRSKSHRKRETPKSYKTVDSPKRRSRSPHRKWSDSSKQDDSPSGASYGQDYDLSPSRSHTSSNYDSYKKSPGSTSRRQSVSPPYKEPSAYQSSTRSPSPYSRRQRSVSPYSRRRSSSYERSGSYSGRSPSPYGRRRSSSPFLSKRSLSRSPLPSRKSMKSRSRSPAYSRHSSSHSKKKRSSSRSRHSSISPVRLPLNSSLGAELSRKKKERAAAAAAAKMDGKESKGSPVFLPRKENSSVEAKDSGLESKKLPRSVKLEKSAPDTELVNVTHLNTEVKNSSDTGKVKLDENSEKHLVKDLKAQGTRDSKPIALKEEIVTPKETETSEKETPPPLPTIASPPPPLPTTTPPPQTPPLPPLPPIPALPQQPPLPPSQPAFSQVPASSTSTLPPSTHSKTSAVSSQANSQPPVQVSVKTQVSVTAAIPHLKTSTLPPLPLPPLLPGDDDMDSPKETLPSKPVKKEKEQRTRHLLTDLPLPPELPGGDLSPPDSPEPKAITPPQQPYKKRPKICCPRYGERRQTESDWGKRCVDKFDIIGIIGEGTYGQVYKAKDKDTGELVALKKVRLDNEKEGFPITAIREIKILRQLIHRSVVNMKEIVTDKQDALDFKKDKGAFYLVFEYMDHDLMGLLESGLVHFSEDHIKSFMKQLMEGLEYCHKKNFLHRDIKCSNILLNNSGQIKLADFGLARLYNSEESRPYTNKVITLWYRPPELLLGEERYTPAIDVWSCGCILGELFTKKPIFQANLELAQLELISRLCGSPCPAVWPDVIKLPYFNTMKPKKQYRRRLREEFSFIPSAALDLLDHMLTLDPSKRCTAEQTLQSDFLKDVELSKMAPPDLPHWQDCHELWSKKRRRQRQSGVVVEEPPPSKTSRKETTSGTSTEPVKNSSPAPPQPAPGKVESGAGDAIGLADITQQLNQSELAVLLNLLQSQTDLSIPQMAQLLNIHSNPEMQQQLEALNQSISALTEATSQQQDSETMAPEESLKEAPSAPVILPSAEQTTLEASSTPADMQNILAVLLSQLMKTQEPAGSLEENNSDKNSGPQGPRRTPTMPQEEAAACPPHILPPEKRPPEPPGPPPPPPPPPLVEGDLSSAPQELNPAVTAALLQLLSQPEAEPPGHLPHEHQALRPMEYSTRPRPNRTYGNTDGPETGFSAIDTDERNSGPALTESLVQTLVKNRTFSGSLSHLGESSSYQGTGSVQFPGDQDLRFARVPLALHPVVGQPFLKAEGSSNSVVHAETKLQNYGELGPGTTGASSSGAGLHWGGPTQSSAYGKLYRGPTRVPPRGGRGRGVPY
For a further data set, the target named is CDK12/Cyclin K (Homo sapiens, UniProt Q9NYV4). The data set is described as follows: Inhibition of N-terminal FLAG-tagged human full-length CDK12 (1 to 1490 residues)/N-terminal His-tagged CycK (1 to 580 residues) expressed in Sf9 cells assessed as reduction in ATP-dependent ULight-4E-BP1 (Thr37/Thr46) substrate peptide phosphorylation pre-incubated for 60 mins by LANCE Ultra assay.

The target in the next data set is CDK7/Cyclin H/MNAT1 (Homo sapiens, UniProt P50613).
Data set [2] has as its target T2, Serine/threonine-protein kinase TAO1 (Homo sapiens) (UniProt Q7L7X3).
T2 sequence (whole entry): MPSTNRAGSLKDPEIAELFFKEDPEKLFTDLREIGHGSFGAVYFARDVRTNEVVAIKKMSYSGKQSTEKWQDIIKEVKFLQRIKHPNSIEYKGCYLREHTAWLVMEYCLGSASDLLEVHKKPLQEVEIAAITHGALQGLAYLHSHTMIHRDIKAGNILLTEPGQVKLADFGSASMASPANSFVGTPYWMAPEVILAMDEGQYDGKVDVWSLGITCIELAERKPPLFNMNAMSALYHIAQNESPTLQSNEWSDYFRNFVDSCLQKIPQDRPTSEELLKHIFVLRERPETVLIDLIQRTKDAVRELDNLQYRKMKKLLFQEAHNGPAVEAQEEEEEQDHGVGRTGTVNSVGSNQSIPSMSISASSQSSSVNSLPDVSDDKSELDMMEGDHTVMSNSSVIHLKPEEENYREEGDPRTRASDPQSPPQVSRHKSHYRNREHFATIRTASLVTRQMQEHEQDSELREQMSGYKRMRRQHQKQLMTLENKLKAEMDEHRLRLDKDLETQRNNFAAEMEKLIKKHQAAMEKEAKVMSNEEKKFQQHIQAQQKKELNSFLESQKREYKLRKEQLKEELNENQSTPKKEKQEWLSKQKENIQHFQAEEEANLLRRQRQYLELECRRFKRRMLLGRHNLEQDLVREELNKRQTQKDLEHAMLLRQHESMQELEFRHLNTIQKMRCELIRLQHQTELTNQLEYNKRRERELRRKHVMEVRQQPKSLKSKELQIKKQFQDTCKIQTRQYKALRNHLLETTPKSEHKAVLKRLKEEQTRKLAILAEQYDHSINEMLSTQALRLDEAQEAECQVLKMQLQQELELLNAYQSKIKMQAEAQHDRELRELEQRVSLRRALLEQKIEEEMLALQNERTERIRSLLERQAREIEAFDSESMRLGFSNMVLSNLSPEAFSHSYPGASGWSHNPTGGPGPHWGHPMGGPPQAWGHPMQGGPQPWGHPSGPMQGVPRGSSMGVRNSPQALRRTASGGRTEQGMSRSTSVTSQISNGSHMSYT
The experiment in a line: Inhibition of N-terminal GST tagged recombinant human TAOK1 (1 to 314 residues) expressed in baculovirus infected Sf9 cells at 1 uM.

Data set [3] is described as follows: Permeability of the compound at 10 umol/L incubated for 3 hrs by LC/MS/MS detection based PAMPA method. In kind it is ADME. As to conditions: read-out: permeability. A digest of the protocol:
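PAMPA: donor buffer pH 7.4 holding 10 μmol/L compound; acceptor filter coated with GIT-0 lipid, acceptor sink buffer. 3 h at room temperature. Compound in donor and acceptor wells quantified by LC/MS/MS.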
A general note: The PAMPA barrier holds no transporters, so it reflects passive diffusion.

Another data set relates to SK-BR-3. The data set is described as follows: Growth inhibition of human SK-BR-3 cells incubated for 72 hrs by cell-titer-Glo luminescent cell viability assay. The class given is functional. As to conditions: SK-BR-3, 72 h. A digest of the protocol: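 SK-BR-3 (ATCC) kept in medium with 10% FBS, penicillin and streptomycin, subcultured every 3 days. 3 × 10^3 cells seeded, left overnight, then compound diluted in culture medium added. Viability by CellTiter-Glo luminescence after 72 h.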

In data set [4] the target is T3, Dual specificity tyrosine-phosphorylation-regulated kinase 2 (Homo sapiens) (UniProt Q92630).
T3 sequence (whole entry): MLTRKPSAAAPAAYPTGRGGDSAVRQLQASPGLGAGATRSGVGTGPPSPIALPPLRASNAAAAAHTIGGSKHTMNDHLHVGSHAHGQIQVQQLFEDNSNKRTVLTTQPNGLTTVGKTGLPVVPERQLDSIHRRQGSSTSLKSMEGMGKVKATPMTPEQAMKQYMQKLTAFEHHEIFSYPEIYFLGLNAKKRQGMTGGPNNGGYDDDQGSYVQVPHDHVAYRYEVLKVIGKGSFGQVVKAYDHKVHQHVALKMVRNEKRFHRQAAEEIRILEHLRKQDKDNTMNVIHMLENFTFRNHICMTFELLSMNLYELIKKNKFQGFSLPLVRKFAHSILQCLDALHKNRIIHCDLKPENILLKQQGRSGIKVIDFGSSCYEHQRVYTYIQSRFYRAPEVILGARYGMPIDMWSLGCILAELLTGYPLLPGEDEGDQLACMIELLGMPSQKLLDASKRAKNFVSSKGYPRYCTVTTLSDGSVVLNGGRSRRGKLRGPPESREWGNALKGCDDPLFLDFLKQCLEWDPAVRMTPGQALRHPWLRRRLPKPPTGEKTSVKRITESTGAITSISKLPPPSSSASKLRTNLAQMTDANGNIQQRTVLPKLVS
The experiment in a line: Inhibition of N-terminal GST tagged recombinant full-length human DYRK2 expressed in Escherichia coli at 1 uM.

A short description of data set [5]: Solubility in aqueous buffer solution at pH 6.8 by UV absorbance spectroscopy. In kind it is physicochemical. A digest of the protocol:
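Compound in DMSO spiked into aqueous buffer pH 6.8 and incubated. Precipitate removed by filtration, dissolved compound quantified by UV absorbance of the filtrate.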

Data set [6] addresses STE20/SPS1-related proline-alanine-rich protein kinase (Homo sapiens) (UniProt Q9UEW8). The data set is described as follows: Inhibition of N-terminal His tagged recombinant full-length human STK39 expressed in baculovirus infected Sf9 cells at 1 uM.
The nature of data set [7]: Partition coefficient between 1-octanol and aqueous buffer, log D of the compound at pH 7.4 buffer by chromatography. The class given is physicochemical. Conditions: 1-octanol/aqueous buffer. A digest of the protocol: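 log D as octanol/buffer partition at pH 7.4, determined chromatographically.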
The target in data set [8] is T1, Cyclin-dependent kinase 12. The data set is described as follows: Time dependent inhibition of human CDK12 incubated for 0 to 5 hrs using ULight-4E-BP1 (Thr37/Thr46) substrate by LANCE system based assay. (In TR-FRET formats the signal depends on donor and acceptor labels being close together.)
Target sequence in this assay (Q9NYV4 whole entry, looked up, the tested form may be a part): as the sequence (Q9NYV4 whole entry, the tested form may be a part) above
In the next data set the target is CDK8/Cyclin C (Homo sapiens, UniProt P49336). The data set is described as follows: Inhibition of GST-tagged human CDK8/CycC (04 to 109 residues) using kinase tracer 236 probe incubated for 60 mins by TR-FRET assay. In kind it is protein-complex assay.
In data set [9] the target is Cyclin-dependent kinase 13/Cyclin-K (Homo sapiens, UniProt Q14004). The data set is described as follows: Inhibition of N-terminal FLAG-tagged human full-length CDK13 (1 to 1512 residues)/N-terminal His-tagged CycK (1 to 580 residues) expressed in Sf9 cells assessed as reduction in ATP-dependent ULight-4E-BP1 (Thr37/Thr46) substrate peptide phosphorylation pre-incubated for 60 mins by LANCE Ultra assay.

CDK9/cyclin T1, sequence (O60563 whole entry): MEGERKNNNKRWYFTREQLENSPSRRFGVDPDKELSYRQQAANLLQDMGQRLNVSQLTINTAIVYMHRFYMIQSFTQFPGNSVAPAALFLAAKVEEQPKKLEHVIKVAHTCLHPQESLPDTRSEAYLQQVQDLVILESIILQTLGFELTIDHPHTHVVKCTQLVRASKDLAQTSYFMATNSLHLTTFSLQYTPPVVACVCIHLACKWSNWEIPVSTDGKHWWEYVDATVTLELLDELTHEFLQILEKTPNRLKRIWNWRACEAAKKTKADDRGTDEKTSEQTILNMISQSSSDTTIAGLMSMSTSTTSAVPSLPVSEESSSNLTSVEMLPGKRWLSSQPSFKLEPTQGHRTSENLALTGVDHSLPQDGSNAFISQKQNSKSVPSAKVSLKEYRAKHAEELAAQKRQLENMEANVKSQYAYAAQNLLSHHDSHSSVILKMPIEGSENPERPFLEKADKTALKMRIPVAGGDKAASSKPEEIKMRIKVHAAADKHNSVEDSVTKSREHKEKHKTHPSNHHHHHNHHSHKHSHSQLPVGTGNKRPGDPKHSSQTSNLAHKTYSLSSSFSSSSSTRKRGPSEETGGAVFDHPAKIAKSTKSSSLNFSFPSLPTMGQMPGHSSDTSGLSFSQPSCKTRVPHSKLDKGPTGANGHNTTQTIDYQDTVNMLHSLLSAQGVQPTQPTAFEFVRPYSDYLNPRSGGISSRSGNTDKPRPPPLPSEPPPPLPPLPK
CDK9/cyclin T1, sequence (P50750 whole entry): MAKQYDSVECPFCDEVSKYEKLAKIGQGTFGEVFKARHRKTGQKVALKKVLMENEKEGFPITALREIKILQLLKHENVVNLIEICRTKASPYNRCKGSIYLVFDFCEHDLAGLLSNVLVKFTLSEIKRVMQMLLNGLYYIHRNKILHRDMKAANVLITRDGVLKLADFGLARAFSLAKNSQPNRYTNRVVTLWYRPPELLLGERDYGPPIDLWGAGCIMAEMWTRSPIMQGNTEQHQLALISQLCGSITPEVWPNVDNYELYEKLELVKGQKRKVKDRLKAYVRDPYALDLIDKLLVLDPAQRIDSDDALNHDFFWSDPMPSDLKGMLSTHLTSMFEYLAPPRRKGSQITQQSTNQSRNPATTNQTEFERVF
CDK7/Cyclin H/MNAT1, sequence (P51946 whole entry): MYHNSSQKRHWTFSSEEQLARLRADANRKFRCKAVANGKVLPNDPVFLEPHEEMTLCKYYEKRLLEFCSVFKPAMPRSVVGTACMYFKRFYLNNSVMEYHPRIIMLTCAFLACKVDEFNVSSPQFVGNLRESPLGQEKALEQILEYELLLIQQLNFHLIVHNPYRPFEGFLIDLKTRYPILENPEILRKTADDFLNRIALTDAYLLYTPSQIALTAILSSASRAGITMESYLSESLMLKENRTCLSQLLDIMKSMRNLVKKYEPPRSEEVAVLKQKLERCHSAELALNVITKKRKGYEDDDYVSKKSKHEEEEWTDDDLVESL
CDK7/Cyclin H/MNAT1, sequence (P50613 whole entry): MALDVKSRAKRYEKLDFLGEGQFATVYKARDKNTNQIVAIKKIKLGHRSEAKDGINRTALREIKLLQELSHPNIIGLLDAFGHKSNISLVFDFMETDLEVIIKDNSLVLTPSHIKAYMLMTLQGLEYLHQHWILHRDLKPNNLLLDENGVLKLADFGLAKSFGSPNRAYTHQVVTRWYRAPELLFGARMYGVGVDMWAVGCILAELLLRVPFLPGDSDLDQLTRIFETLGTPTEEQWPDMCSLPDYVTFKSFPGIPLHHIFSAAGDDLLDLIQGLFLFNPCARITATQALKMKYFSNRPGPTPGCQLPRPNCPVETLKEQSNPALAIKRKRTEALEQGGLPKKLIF
CDK7/Cyclin H/MNAT1, sequence (P51948 whole entry, further chain): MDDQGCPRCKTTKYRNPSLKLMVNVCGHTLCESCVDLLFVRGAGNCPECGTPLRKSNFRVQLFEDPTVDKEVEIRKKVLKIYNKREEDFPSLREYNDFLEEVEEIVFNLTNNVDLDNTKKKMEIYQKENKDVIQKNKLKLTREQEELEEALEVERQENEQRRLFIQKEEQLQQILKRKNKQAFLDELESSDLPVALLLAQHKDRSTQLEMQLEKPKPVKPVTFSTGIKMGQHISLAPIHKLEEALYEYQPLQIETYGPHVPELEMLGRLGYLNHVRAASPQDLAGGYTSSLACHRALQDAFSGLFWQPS
CDK12/Cyclin K, sequence (O75909 whole entry, the tested form may be a part): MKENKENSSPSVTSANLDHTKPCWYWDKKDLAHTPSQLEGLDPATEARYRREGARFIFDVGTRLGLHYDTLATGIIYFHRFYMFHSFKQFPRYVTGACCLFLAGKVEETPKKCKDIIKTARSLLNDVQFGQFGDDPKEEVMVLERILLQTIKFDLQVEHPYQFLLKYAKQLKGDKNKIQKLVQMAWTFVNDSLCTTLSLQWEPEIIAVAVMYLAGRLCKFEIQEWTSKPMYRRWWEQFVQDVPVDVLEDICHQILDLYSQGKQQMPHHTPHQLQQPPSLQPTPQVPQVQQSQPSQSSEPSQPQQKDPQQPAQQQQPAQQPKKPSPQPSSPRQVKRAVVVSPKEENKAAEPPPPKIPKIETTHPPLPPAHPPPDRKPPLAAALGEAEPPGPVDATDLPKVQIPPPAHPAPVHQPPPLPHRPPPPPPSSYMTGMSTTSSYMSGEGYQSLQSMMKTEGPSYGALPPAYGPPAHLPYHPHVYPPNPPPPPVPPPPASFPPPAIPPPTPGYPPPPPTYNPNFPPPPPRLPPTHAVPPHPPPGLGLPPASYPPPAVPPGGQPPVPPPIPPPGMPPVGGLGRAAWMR
CDK12/Cyclin K, sequence (Q9NYV4 whole entry, the tested form may be a part): as the sequence (Q9NYV4 whole entry, the tested form may be a part) above
CDK8/Cyclin C, sequence (P49336 whole entry, the tested form may be a part): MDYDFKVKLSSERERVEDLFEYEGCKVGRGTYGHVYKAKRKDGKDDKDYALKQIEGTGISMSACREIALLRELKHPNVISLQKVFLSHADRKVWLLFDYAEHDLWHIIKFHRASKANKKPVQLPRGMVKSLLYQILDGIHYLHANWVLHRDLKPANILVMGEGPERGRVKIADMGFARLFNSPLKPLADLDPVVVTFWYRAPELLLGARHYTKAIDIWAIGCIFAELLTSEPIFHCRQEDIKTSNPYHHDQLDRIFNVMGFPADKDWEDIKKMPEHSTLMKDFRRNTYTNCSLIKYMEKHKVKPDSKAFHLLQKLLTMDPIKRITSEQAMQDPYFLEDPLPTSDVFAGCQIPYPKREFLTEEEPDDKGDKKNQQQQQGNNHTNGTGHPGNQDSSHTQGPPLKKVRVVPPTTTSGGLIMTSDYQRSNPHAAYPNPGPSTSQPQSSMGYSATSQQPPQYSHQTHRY
CDK8/Cyclin C, sequence (P24863 whole entry, further chain, the tested form may be a part): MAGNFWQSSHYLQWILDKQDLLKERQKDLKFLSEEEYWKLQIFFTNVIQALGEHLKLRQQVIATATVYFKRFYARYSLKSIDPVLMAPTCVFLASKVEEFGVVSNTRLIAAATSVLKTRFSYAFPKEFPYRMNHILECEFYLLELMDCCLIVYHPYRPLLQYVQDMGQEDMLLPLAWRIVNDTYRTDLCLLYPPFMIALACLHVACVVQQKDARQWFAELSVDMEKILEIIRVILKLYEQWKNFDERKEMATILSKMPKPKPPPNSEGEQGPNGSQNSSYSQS

For `CC(C)C(=O)OC[C@@H]1O[C@@H](n2cnc(N)c3c(C(N)=O)c(Br)nc2-3)[C@@H](O)[C@@H]1O`, the IC50 came out at 220 nM against CDK9/cyclin T1, 259 nM in data set [1], 110 nM at CDK12/Cyclin K and 1200 nM at CDK7/Cyclin H/MNAT1.

With `Cn1cc(-c2ccc(N(C(=O)NCc3ccccc3)[C@H]3CC[C@H](Nc4ccc(C#N)cn4)CC3)cc2)ccc1=O`, the inhibition in data set [2], in [4] and in [6] was above 80% in each case. In addition, in data set [3], the Papp at 3 h, 10 µM was determined as 27.3 ×10⁻⁶ cm/s. Further, the GI50 with SK-BR-3 is 800 nM. In addition, the IC50 against CDK9/cyclin T1 was 16000 nM; on CDK7/Cyclin H/MNAT1, above 10000 nM; against CDK8/Cyclin C, above 10000 nM. For the same compound, the solubility in data set [5] worked out at 7.7 µg/mL (≈ 14.5 µM). Besides, in data set [7], the chromatographic logD amounted to 2.4. In [8], the TDI result was “inactive”.

Take `Cn1cc(-c2ccc(N(C(=O)NCc3ccccc3)[C@H]3CC[C@@H](Nc4ccc(C#N)cn4)CC3)cc2)cn1`: the IC50 was above 10000 nM in data set [9]; above 30000 nM against CDK9/cyclin T1; above 30000 nM at CDK12/Cyclin K; above 10000 nM against CDK7/Cyclin H/MNAT1; above 10000 nM against CDK8/Cyclin C.
